# Source: paper PMC5669405 (Biochemistry and Biophysics Reports, 2015)
# Assays:
# [1] = MTT cell viability, compound alone; assay type: cell-based, human; conditions: human, SH-SY5Y neuroblastoma cells
# Summary of the method: (§1)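 Cells were SH-SY5Y grown in DMEM/F12 with 10% FBS at 37 °C and 5% CO₂, seeded at 5×10⁴ cells/well, and given fresh medium with 0.9 µM compound alone 24 h after plating. After 24 h, MTT (5 mg/mL stock) was added for 4 h, then isopropanol/0.04 mol/L HCl overnight. Read OD570 minus OD700, normalised to untreated and 100% death controls. Triplicate wells, three plates, mean±SEM, kept in the dark.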
# Solubility check = assay type: physicochemical
# Aβ (1–42) [2] = target: T1, Aβ (1–42) (Homo sapiens, UniProt P05067); assay: SDS-PAGE and western blotting of Aβ; assay type: biochemical; conditions: for Smear bands in SDS-PAGE: 30 µM compound, 24 h, 37 °C; for Effects on Aβ aggregation (in words): derivatives without hydroxy groups on the aromatic groups
# T1 sequence (P05067 672-713): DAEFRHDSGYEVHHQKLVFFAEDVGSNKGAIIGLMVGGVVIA
# Summary of the method: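 Aβ(1–42) monomerized in HFIP (1 mM, 37 °C, 1 h), diluted to 10 µM in PBS with 30 µM test compound (final; DMSO vehicle), incubated 24 h at 37 °C. Diluted to 2.25 µM in unheated SDS buffer, run on 10–20% gels, blotted to PVDF and probed with 6E10 then HRP anti-mouse, with chemiluminescence detection. Band intensities per range were read against marker. Means±SEM, ≥3 independent experiments, ANOVA/Dunnett vs DMSO.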
# SH-SY5Y cells [3] = assay: MTT cell viability, compound alone; assay type: cell-based, human; conditions: SH-SY5Y, 24 h; for Viability C. Compound alone: 0.9 µM compound, mean±SEM
# Summary of the method: as §1
# SH-SY5Y cells [4] = assay: MTT cell viability, simultaneous treatment with Aβ aggregates and the compounds; assay type: cell-based, human; conditions: 24 h, 0.3 µM Aβ aggregates, 0.9 µM compound
# Summary of the method: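 Aβ(1–42) was HFIP-pretreated, taken up at 5 mM in DMSO, diluted to 10 µM in PBS and aggregated 24 h at 37 °C. SH-SY5Y cells (5×10⁴/well, 24 h after plating) received 0.3 µM of these aggregates plus 0.9 µM compound together for 24 h. Read-out was MTT (4 h), OD570−OD700, as % of untreated and 100% death controls. Triplicate wells in ≥3 independent runs; ANOVA/Dunnett against DMSO vehicle.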
# Aβ aggregates = Aβ aggregates (Homo sapiens, UniProt P05067); assay: Thioflavin T fluorescence competition assay; assay type: binding
# Chain of Aβ aggregates (P05067 672-713): as above
# Aβ (1–42) [5] = target: T1, Aβ (1–42); assay: Native gel electrophoresis of Aβ; assay type: biochemical; conditions: 30 µM compound, 24 h, 37 °C
# Summary of the method: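 HFIP-pretreated Aβ(1–42) (5 mM DMSO stock) was diluted to 10 µM in PBS with 30 µM compound (1.5 mM DMSO stock) and held 24 h at 37 °C in the dark; DMSO served as vehicle. Samples were brought to 2.25 µM in native sample buffer, run on 5–20% gels at 100 V for 4 h at 4 °C and transferred to PVDF. Blots used 6E10 anti-Aβ (1:1000), HRP anti-mouse (1:20,000) and chemiluminescence.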
# amyloid plaques = conditions: transgenic mouse model of AD, injection via the tail vein; cited from earlier work
# APP/PS1 mice = conditions: cited from earlier work
# Aβ = conditions: cited from earlier work
# [6] = all ranges of 15–20, 20–37, 37–75, and 75–200 kDa
compound,measurement,setting,value
"COc1cc(/C=C/C(=O)CC(=O)/C=C/c2ccc(O)c(OC)c2)ccc1O [Cur, Curcumin, reference compound]","viability at 24 h, 0.9 µM",[1],97.5 ± 7.3%
same,Solubility / precipitation,Solubility check; 30 µM in PBS with DMSO,no precipitation
same,Solubility / precipitation,Solubility check; 200 µM solution,clearly observed precipitates
"COc1cc(C=CC(=O)CC(=O)C=Cc2ccc(O)c(OC(F)(F)F)c2)ccc1O [SY2, 1-[(4-Hydroxy-3-methoxy)phenyl]-7-[(4-hydroxy-3-trifluoromethoxy)phenyl]-1,6-heptadiene-3,5-dione]",Densities of the bands of Aβ (1–42) vs vehicle control (in words),Aβ (1–42) [2]; only in the range of 15–20 kDa,significant increases
same,Viability C. Compound alone,SH-SY5Y cells [3],101.4±2.0%
"COc1cc(C=CC(=O)CC(=O)C=Cc2cc(C(F)(F)F)cc(C(F)(F)F)c2)ccc1O [SY4, 1-[(4-Hydroxy-3-methoxy)phenyl]-7-[3,5-bis(trifluoromethyl)phenyl]-1,6-heptadiene-3,5-dione]",Cell viability after simultaneous treatment vs vehicle control (in words),SH-SY5Y cells [4],significant reduction in cell viability
same,Viability C. Compound alone,SH-SY5Y cells [3],91.6±3.2%
"COC(=O)CCC(C(=O)C=Cc1ccc(O)c(OC(F)(F)F)c1)C(=O)C=Cc1ccc(O)c(OC(F)(F)F)c1 (stereo not drawn) [SY5, 1,7-bis (4′-hydroxy-3′-trifluoromethoxyphenyl)-4-methoxycarbonylethyl-1,6-heptadiene-3,5-dione]",IC50,Aβ aggregates,440 nM
same,Smear bands in SDS-PAGE,Aβ (1–42) [2],Marked smear bands
same,Densities of the bands of Aβ (1–42) vs vehicle control (in words),Aβ (1–42) [2]; [6],significant increases
same,"viability at 24 h, 0.9 µM",[1],102 ± 3.6%
same,Solubility / precipitation,Solubility check; 30 µM in PBS with DMSO,no precipitation
same,Smear bands in native-PAGE,Aβ (1–42) [5],Marked smear bands
same,Binding to amyloid plaques in brain,amyloid plaques,bound to amyloid plaques
same,Blood–brain barrier penetration,amyloid plaques,penetrated the blood–brain barrier
same,Amyloid deposition,APP/PS1 mice,reduce amyloid deposition
same,Cognitive decline,APP/PS1 mice,inhibit cognitive decline
same,Inhibition of Aβ aggregation,"Aβ; 30 µM, ref our previous study",significant inhibition of Aβ aggregation
same,Formation of higher molecular size Aβ aggregates,Aβ; incubated with Aβ during the aggregation state in vitro,inhibit the formation of higher molecular size Aβ aggregates
"COc1ccc(C=CC(=O)CC(=O)C=Cc2ccc(OC)c(F)c2)cc1F [SY9, 1,7-Bis[(3-fluoro-4-methoxy)phenyl]-1,6-heptadiene-3,5-dione]",Effects on Aβ aggregation (in words),Aβ (1–42) [2],no effects on Aβ aggregation
same,Viability C. Compound alone,SH-SY5Y cells [3],94.2±2.5%
"COC(=O)CCC(C(=O)C=Cc1cc(F)c(O)c(F)c1)C(=O)C=Cc1cc(F)c(O)c(F)c1 (stereo not drawn) [SY16, 1,7-Bis[(4-hydroxy-3,5-difluoro)phenyl]-4-methoxycarbonylethyl-1,6-hexadiene-3,5-dione]",Viability C. Compound alone,SH-SY5Y cells [3],94.1±2.8%
"COc1ccc(C=CC(=O)C(C)C(=O)C=Cc2ccc(OC)c(OC(F)(F)F)c2)cc1OC(F)(F)F (stereo not drawn) [SY18, 1,7-Bis[(4-methoxy-3-trifluoromethoxy)phenyl]-4-methyl-1,6-hexadiene-3,5-dione]",Effects on Aβ aggregation (in words),Aβ (1–42) [2],no effects on Aβ aggregation
same,Cell viability after treatment with compound alone (in words),SH-SY5Y cells [3]; 0.9 µM,significantly reduced cell viability
same,Viability C. Compound alone,SH-SY5Y cells [3],69.5±7.7 %
"COCOc1ccc(C=CC(=O)C(CCC(=O)OC(C)(C)C)C(=O)C=Cc2ccc(OCOC)c(OC(F)(F)F)c2)cc1OC(F)(F)F (stereo not drawn) [SY22, 1,7-Bis[(4-methoxymethoxy-3-trifluoromethoxy)phenyl]-4-(1,1-dimethylethoxy)carbonylethyl-1,6-hexadiene-3,5-dione]",Effects on Aβ aggregation (in words),Aβ (1–42) [2],no effects on Aβ aggregation
same,Viability C. Compound alone,SH-SY5Y cells [3],95.8±3.6%
"COC(=O)CCC(C(=O)C=Cc1ccc(O)c(OC)c1)C(=O)C=Cc1ccc(O)c(OC)c1 (stereo not drawn) [SY23, 1,7-Bis[(4-hydroxy-3-methoxy)phenyl]-4-methoxycarbonylethyl-1,6-heptadiene-3,5-dione]",Viability C. Compound alone,SH-SY5Y cells [3],97.9±2.4%
"O=C(C=Cc1ccc(O)c(OC(F)(F)F)c1)C(CCOCCOCCOCCOC1CCCCO1)C(=O)C=Cc1ccc(O)c(OC(F)(F)F)c1 (stereo not drawn) [SY27, 1,7-Bis[(4-hydroxy-3-trifluoromethoxy)phenyl]-4-[11-(2-tetrahydropyranyloxy)-3,6,9-trioxaundec-1yl]-1,6-heptadiene-3,5-dione]",Viability C. Compound alone,SH-SY5Y cells [3],98.5±5.3%
"O=C(C=Cc1ccc(O)c(OC(F)(F)F)c1)C(CCOC1CCCCO1)C(=O)C=Cc1ccc(O)c(OC(F)(F)F)c1 (stereo not drawn) [SY33, 1,7-Bis[(4-hydroxy-3-trifluoromethoxy)phenyl]-4-(2-tetrahydropyranyloxy)ethyl-1,6-heptadiene-3,5-dione]",Smear bands in SDS-PAGE,Aβ (1–42) [2],Marked smear bands
same,Densities of the bands of Aβ (1–42) vs vehicle control (in words),Aβ (1–42) [2]; [6],significant increases
same,Viability C. Compound alone,SH-SY5Y cells [3],97.8±4.2%
same,Solubility / precipitation,Solubility check; 30 µM in PBS with DMSO,no precipitation
same,Smear bands in native-PAGE,Aβ (1–42) [5],Marked smear bands
"COC(=O)COc1ccc(C=CC(=O)CC(=O)C=Cc2ccc(O)c(OC)c2)cc1OC [SY35, 1-[(4-Hydroxy-3-methoxy)phenyl]-7-[(3-methoxy-4-methoxycarbonylmethoxy)phenyl]-1,6-heptadiene-3,5-dione]",Viability C. Compound alone,SH-SY5Y cells [3],93.7±2.9%
"COC(=O)CCC(C(=O)C=Cc1ccc(O)c(OC(F)(F)F)c1)C(=O)C=Cc1ccco1 (stereo not drawn) [SY37, 1-[(4-Hydroxy-3-trifluoromethoxy)phenyl]-7-(2-furyl)-4-methoxycarbonylethyl-1,6-heptadiene-3,5-dione]",Densities of the bands of Aβ (1–42) vs vehicle control (in words),Aβ (1–42) [2]; only in the range of 20–37 kDa,significant increases
same,Viability C. Compound alone,SH-SY5Y cells [3],93.0±4.1%
"COC(=O)CCC(C(=O)C=Cc1ccc(O)c(F)c1)C(=O)C=Cc1ccc(O)c(F)c1 (stereo not drawn) [SY38, 1,7-Bis[(4-hydroxy-3-fluoro)phenyl]-4-methoxycarbonylethyl-1,6-heptadiene-3,5-dione]",Densities of the bands of Aβ (1–42) vs vehicle control (in words),Aβ (1–42) [2]; only in the range of 20–37 kDa,significant increases
same,Viability C. Compound alone,SH-SY5Y cells [3],91.6±3.9%
"CCC(C(=O)C=Cc1ccc(O)c(OC(F)(F)F)c1)C(=O)C=Cc1ccc(O)c(OC(F)(F)F)c1 (stereo not drawn) [SY41, 1,7-Bis[(4-hydroxy-3-trifluoromethoxy)phenyl]-4-ethyl-1,6-heptadiene-3,5-dione]",Viability C. Compound alone,SH-SY5Y cells [3],93.4±5.9%
"COc1ccc(C=CC(=O)C(CCC(=O)OC(C)(C)C)C(=O)C=Cc2ccc(OC)c(F)c2)cc1F (stereo not drawn) [SY42, 1,7-Bis[(3-fluoro-4-methoxy)phenyl]-4-(1,1-dimethylethoxy)carbonylethyl-1,6-heptadiene-3,5-dione]",Effects on Aβ aggregation (in words),Aβ (1–42) [2],no effects on Aβ aggregation
same,Viability C. Compound alone,SH-SY5Y cells [3],88.6±6.3%
